Data published in ChEMBL document CHEMBL4689842, “EUbOPEN Chemogenomics Library wave 1” (2021).
Where “and” joins values, the source holds several entries; their conditions need not be identical. Identical values can stand only once.

Columns and labels:
Type in all cases: toxicity, cell-based
[1] = test system: U2OS; assay: Incucyte cell viability with U2OS; settings: human, 10 µM, compound concentration 10 uM; also: filed as whole numbers so only -1 and 0 and 1 occur
[2] = test system: HEK-293T; assay: Multiplex assay against HEK293T; settings: human, 10 µM, compound concentration 10 uM;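 as to Population Tubulin-Different-Phenotype (%): share of the cells with healthy nuclei that show this phenotype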
In short: (§1)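 On a CQ1 microscope at 37°C and 5% CO2, live cells were imaged after compound addition. They had been stained at seeding with Hoechst33342, BioTracker Green Microtubule Cytoskeleton Dye, MitoTracker Red and Annexin V Alexa Fluor 680. CellPathfinder machine-learning gating assigned cells to Hoechst high-intensity objects or normal cells, normal cells to healthy, pyknosed or fragmented nuclei, and pyknosed cells to mitotic or apoptotic. Tubulin, mitochondrial-mass and membrane-permeability phenotypes are per cents of healthy-nucleus cells.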

[3] = test system: Fibroblast; assay: Incucyte cell viability with human fibroblast; settings: 10 µM, compound concentration 10 uM; also: filed as whole numbers so only -1 and 0 and 1 occur
[4] = test system: U2OS; assay: Multiplex assay against U2OS; settings: human, 10 µM, compound concentration 10 uM; in short: as §1
[5] = test system: Fibroblast; assay: Multiplex assay against human fibroblast; settings: 10 µM, compound concentration 10 uM; in short: as §1
[6] = test system: HEK-293T; assay: Incucyte cell viability with HEK293T; settings: human, 10 µM, compound concentration 10 uM; also: filed as whole numbers so only -1 and 0 and 1 occur
[7] = 0 h, replicate number 1, timepoint 0 hours
[8] = 6 h, replicate number 1, timepoint 6 hours
[9] = 12 h, replicate number 1, timepoint 12 hours
[10] = 18 h, replicate number 1, timepoint 18 hours
[11] = 24 h, replicate number 1, timepoint 24 hours
[12] = 24 h, replicate number 2, timepoint 24 hours

Compound: CCOCCn1cc(C(=O)Nc2ccc(-n3nc(-c4cccnc4)cc3C(F)(F)F)cn2)ccc1=O [BI 1935]
- Growth Rate [1, 7]: 0
- Growth Rate [1, 8]: 0
- Growth Rate [1, 9]: 0
- Growth Rate [1, 10]: 0
- Growth Rate [1, 11]: 0
- Growth Rate [1, 12]: 1
- Population Fragmented Nuclei (%) ([2]; 12 h, replicate 1): 15% and 16% and 10%
- Population Healthy Nuclei (%) ([2]; 12 h, replicate 1): 27% and 50% and 70%
- Population Hoechst High Intensity Objects (%) ([2]; 12 h, replicate 1): 20% and 15% and 10%
- Population Membrane Permeable-Phenotype (%) ([2]; 12 h, replicate 1): 6%
- Population Mitotic Cells (%) ([2]; 12 h, replicate 1): 30% and 78% and 83%
- Population Normal (%) ([2]; 12 h, replicate 1): 80% and 84% and 89%
- Total Cell Count ([2]; 12 h, replicate 1): 285 and 667 and 651
- Population Fragmented Nuclei (%) ([2]; 12 h, replicate 2): 3% and 7%
- Population Healthy Nuclei (%) ([2]; 12 h, replicate 2): 29% and 84% and 87%
- Population Membrane Permeable-Phenotype (%) ([2]; 12 h, replicate 2): 3% and 10% and 2%
- Population Mitotic Cells (%) ([2]; 12 h, replicate 2): 71% and 84% and 95%
- Population Normal (%) ([2]; 12 h, replicate 2): 91% and 96% and 97%
- Population Fragmented Nuclei (%) ([2]; 24 h, replicate 1): 20% and 16% and 10%
- Population Healthy Nuclei (%) ([2]; 24 h, replicate 1): 33% and 62% and 81%
- Population Hoechst High Intensity Objects (%) ([2]; 24 h, replicate 1): 18% and 14%
- Population Mitotic Cells (%) ([2]; 24 h, replicate 1): 29% and 75% and 80%
- Population Normal (%) ([2]; 24 h, replicate 1): 81% and 85%
- Total Cell Count ([2]; 24 h, replicate 1): 309 and 632 and 787
- Population Healthy Nuclei (%) ([2]; 24 h, replicate 2): 43% and 88% and 71%
- Population Hoechst High Intensity Objects (%) ([2]; 24 h, replicate 2): 2% and 4%
- Population Mitotic Cells (%) ([2]; 24 h, replicate 2): 53% and 88% and 98%
- Population Normal (%) ([2]; 24 h, replicate 2): 97% and 95%
- Population Apoptotic (%) ([2]; 48 h, replicate 1): 59%
- Population Fragmented Nuclei (%) ([2]; 48 h, replicate 1): 22%
- Population Healthy Nuclei (%) ([2]; 48 h, replicate 1): 33%
- Population Hoechst High Intensity Objects (%) ([2]; 48 h, replicate 1): 17%
- Population Membrane Permeable-Phenotype (%) ([2]; 48 h, replicate 1): 2%
- Population Mitochondria Different-Phenotype (%) ([2]; 48 h, replicate 1): 89%
- Population Mitotic Cells (%) ([2]; 48 h, replicate 1): 40%
- Population Normal (%) ([2]; 48 h, replicate 1): 82%
- Population Pyknosed Nuclei (%) ([2]; 48 h, replicate 1): 44%
- Population Tubulin-Different-Phenotype (%) ([2]; 48 h, replicate 1): 93%
- Total Cell Count ([2]; 48 h, replicate 1): 341
- Population Apoptotic (%) ([2]; 48 h, replicate 2): 33%
- Population Fragmented Nuclei (%) ([2]; 48 h, replicate 2): 4%
- Population Healthy Nuclei (%) ([2]; 48 h, replicate 2): 61%
- Population Hoechst High Intensity Objects (%) ([2]; 48 h, replicate 2): 4%
- Population Membrane Permeable-Phenotype (%) ([2]; 48 h, replicate 2): 6%
- Population Mitochondria Different-Phenotype (%) ([2]; 48 h, replicate 2): 55%
- Population Mitotic Cells (%) ([2]; 48 h, replicate 2): 66%
- Population Normal (%) ([2]; 48 h, replicate 2): 95%
- Population Pyknosed Nuclei (%) ([2]; 48 h, replicate 2): 33%
- Population Tubulin-Different-Phenotype (%) ([2]; 48 h, replicate 2): 79%
- Total Cell Count ([2]; 48 h, replicate 2): 283
- Growth Rate ([3]; 0 h, replicate number 2, timepoint 0 hours): 0
- Growth Rate [3, 8]: 1
- Growth Rate [3, 9]: 0
- Growth Rate ([3]; 12 h, replicate number 2, timepoint 12 hours): 1
- Growth Rate [3, 10]: 0
- Growth Rate [3, 11]: 0
- Growth Rate [3, 12]: 1
- Population Apoptotic (%) ([4]; 12 h, replicate 1): 22% and 50% and 42%
- Population Healthy Nuclei (%) ([4]; 12 h, replicate 1): 82% and 63% and 91%
- Population Hoechst High Intensity Objects (%) ([4]; 12 h, replicate 1): 4% and 8% and 3%
- Population Mitotic Cells (%) ([4]; 12 h, replicate 1): 77% and 50% and 57%
- Population Normal (%) ([4]; 12 h, replicate 1): 95% and 91% and 96%
- Total Cell Count ([4]; 12 h, replicate 1): 162 and 131 and 216
- Population Apoptotic (%) ([4]; 12 h, replicate 2): 28% and 47% and 16%
- Population Fragmented Nuclei (%) ([4]; 12 h, replicate 2): 5% and 8% and 12%
- Population Healthy Nuclei (%) ([4]; 12 h, replicate 2): 77% and 65%
- Population Hoechst High Intensity Objects (%) ([4]; 12 h, replicate 2): 10% and 7% and 9%
- Population Mitochondria Different-Phenotype (%) ([4]; 12 h, replicate 2): 22% and 47% and 19%
- Population Mitotic Cells (%) ([4]; 12 h, replicate 2): 71% and 52% and 83%
- Population Normal (%) ([4]; 12 h, replicate 2): 89% and 92% and 90%
- Total Cell Count ([4]; 12 h, replicate 2): 89 and 79 and 129
- Population Apoptotic (%) ([4]; 24 h, replicate 1): 42% and 33% and 27%
- Population Healthy Nuclei (%) ([4]; 24 h, replicate 1): 62% and 86% and 91%
- Population Hoechst High Intensity Objects (%) ([4]; 24 h, replicate 1): 6% and 3%
- Population Mitochondria Different-Phenotype (%) ([4]; 24 h, replicate 1): 51% and 17% and 20%
- Population Mitotic Cells (%) ([4]; 24 h, replicate 1): 57% and 66% and 72%
- Population Normal (%) ([4]; 24 h, replicate 1): 93% and 96%
- Total Cell Count ([4]; 24 h, replicate 1): 147 and 211 and 291
- Population Apoptotic (%) ([4]; 24 h, replicate 2): 46% and 40% and 66%
- Population Fragmented Nuclei (%) ([4]; 24 h, replicate 2): 3% and 9%
- Population Healthy Nuclei (%) ([4]; 24 h, replicate 2): 82% and 66%
- Population Hoechst High Intensity Objects (%) ([4]; 24 h, replicate 2): 7% and 8%
- Population Mitochondria Different-Phenotype (%) ([4]; 24 h, replicate 2): 27% and 50%
- Population Mitotic Cells (%) ([4]; 24 h, replicate 2): 53% and 60% and 33%
- Population Normal (%) ([4]; 24 h, replicate 2): 92% and 91%
- Population Tubulin-Different-Phenotype (%) ([4]; 24 h, replicate 2): 27% and 44% and 22%
- Total Cell Count ([4]; 24 h, replicate 2): 101 and 92 and 149
- Population Apoptotic (%) ([4]; 48 h, replicate 1): 51%
- Population Fragmented Nuclei (%) ([4]; 48 h, replicate 1): 16%
- Population Healthy Nuclei (%) ([4]; 48 h, replicate 1): 64%
- Population Hoechst High Intensity Objects (%) ([4]; 48 h, replicate 1): 10%
- Population Membrane Permeable-Phenotype (%) ([4]; 48 h, replicate 1): 15%
- Population Mitochondria Different-Phenotype (%) ([4]; 48 h, replicate 1): 26%
- Population Mitotic Cells (%) ([4]; 48 h, replicate 1): 48%
- Population Normal (%) ([4]; 48 h, replicate 1): 89%
- Population Pyknosed Nuclei (%) ([4]; 48 h, replicate 1): 19%
- Population Tubulin-Different-Phenotype (%) ([4]; 48 h, replicate 1): 51%
- Total Cell Count ([4]; 48 h, replicate 1): 178
- Population Apoptotic (%) ([4]; 48 h, replicate 2): 52%
- Population Fragmented Nuclei (%) ([4]; 48 h, replicate 2): 7%
- Population Healthy Nuclei (%) ([4]; 48 h, replicate 2): 73%
- Population Hoechst High Intensity Objects (%) ([4]; 48 h, replicate 2): 4%
- Population Membrane Permeable-Phenotype (%) ([4]; 48 h, replicate 2): 17%
- Population Mitochondria Different-Phenotype (%) ([4]; 48 h, replicate 2): 30%
- Population Mitotic Cells (%) ([4]; 48 h, replicate 2): 47%
- Population Normal (%) ([4]; 48 h, replicate 2): 95%
- Population Tubulin-Different-Phenotype (%) ([4]; 48 h, replicate 2): 40%
- Total Cell Count ([4]; 48 h, replicate 2): 114
- Population Apoptotic (%) ([5]; 12 h, replicate 1): 85% and 52% and 61%
- Population Fragmented Nuclei (%) ([5]; 12 h, replicate 1): 25% and 26% and 24%
- Population Healthy Nuclei (%) ([5]; 12 h, replicate 1): 45% and 60% and 58%
- Population Hoechst High Intensity Objects (%) ([5]; 12 h, replicate 1): 20% and 11% and 13%
- Population Membrane Permeable-Phenotype (%) ([5]; 12 h, replicate 1): 9% and 15% and 6%
- Population Normal (%) ([5]; 12 h, replicate 1): 79% and 88% and 86%
- Population Pyknosed Nuclei (%) ([5]; 12 h, replicate 1): 29% and 13% and 17%
- Population Apoptotic (%) ([5]; 12 h, replicate 2): 100% and 42% and 47%
- Population Membrane Permeable-Phenotype (%) ([5]; 12 h, replicate 2): 23% and 14% and 8%
- Population Normal (%) ([5]; 12 h, replicate 2): 62% and 60% and 92%
- Population Tubulin-Different-Phenotype (%) ([5]; 12 h, replicate 2): 23% and 57% and 64%
- Total Cell Count ([5]; 12 h, replicate 2): 78 and 61 and 79
- Population Apoptotic (%) ([5]; 24 h, replicate 1): 60% and 72% and 64%
- Population Fragmented Nuclei (%) ([5]; 24 h, replicate 1): 35% and 25% and 24%
- Population Healthy Nuclei (%) ([5]; 24 h, replicate 1): 50% and 61% and 62%
- Population Hoechst High Intensity Objects (%) ([5]; 24 h, replicate 1): 21% and 14% and 16%
- Population Membrane Permeable-Phenotype (%) ([5]; 24 h, replicate 1): 8% and 4%
- Population Mitotic Cells (%) ([5]; 24 h, replicate 1): 40% and 27% and 36%
- Population Normal (%) ([5]; 24 h, replicate 1): 78% and 85% and 83%
- Population Pyknosed Nuclei (%) ([5]; 24 h, replicate 1): 14% and 13% and 12%
- Population Apoptotic (%) ([5]; 24 h, replicate 2): 33% and 28% and 40%
- Population Healthy Nuclei (%) ([5]; 24 h, replicate 2): 44% and 25% and 66%
- Population Mitotic Cells (%) ([5]; 24 h, replicate 2): 66% and 71% and 60%
- Population Normal (%) ([5]; 24 h, replicate 2): 60% and 91%
- Population Tubulin-Different-Phenotype (%) ([5]; 24 h, replicate 2): 20% and 55% and 44%
- Total Cell Count ([5]; 24 h, replicate 2): 74 and 58 and 92
- Population Apoptotic (%) ([5]; 48 h, replicate 1): 55%
- Population Fragmented Nuclei (%) ([5]; 48 h, replicate 1): 44%
- Population Healthy Nuclei (%) ([5]; 48 h, replicate 1): 42%
- Population Hoechst High Intensity Objects (%) ([5]; 48 h, replicate 1): 22%
- Population Membrane Permeable-Phenotype (%) ([5]; 48 h, replicate 1): 0%
- Population Mitochondria Different-Phenotype (%) ([5]; 48 h, replicate 1): 40%
- Population Mitotic Cells (%) ([5]; 48 h, replicate 1): 44%
- Population Normal (%) ([5]; 48 h, replicate 1): 77%
- Population Pyknosed Nuclei (%) ([5]; 48 h, replicate 1): 12%
- Population Tubulin-Different-Phenotype (%) ([5]; 48 h, replicate 1): 86%
- Total Cell Count ([5]; 48 h, replicate 1): 90
- Population Apoptotic (%) ([5]; 48 h, replicate 2): 0%
- Population Fragmented Nuclei (%) ([5]; 48 h, replicate 2): 28%
- Population Healthy Nuclei (%) ([5]; 48 h, replicate 2): 71%
- Population Hoechst High Intensity Objects (%) ([5]; 48 h, replicate 2): 9%
- Population Membrane Permeable-Phenotype (%) ([5]; 48 h, replicate 2): 11%
- Population Mitochondria Different-Phenotype (%) ([5]; 48 h, replicate 2): 3%
- Population Mitotic Cells (%) ([5]; 48 h, replicate 2): 0%
- Population Normal (%) ([5]; 48 h, replicate 2): 90%
- Population Pyknosed Nuclei (%) ([5]; 48 h, replicate 2): 0%
- Population Tubulin-Different-Phenotype (%) ([5]; 48 h, replicate 2): 70%
- Total Cell Count ([5]; 48 h, replicate 2): 42
- Growth Rate [6, 7]: 1
- Growth Rate [6, 8]: 0
- Growth Rate [6, 9]: 0
- Growth Rate [6, 10]: 0
- Growth Rate [6, 11]: 0
